The values below come from ChEMBL document CHEMBL6134796, “Development and Evaluation of Indole-Based Phospholipase D Inhibitors for Lung Cancer Immunotherapy” (J Med Chem, 2025).

Data set [1] deals with A549. As to the kind of experiment: Downregulation of CD47 expression in human A549 cells by flow cytometry analysis. In kind it is functional, cell-based. Put shortly:
(§1)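 A549 cells treated with compound. Surface "don't eat-me" and "eat-me" markers measured by flow cytometry.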
(Flow cytometry measures light scatter and fluorescence of single cells or particles in a stream.)

Data set [2] relates to Mus musculus. As to the kind of experiment: In vivo inhibition of KRAS activation in male C57BL/6 mouse allografted with mouse Lewis lung carcinoma cell line assessed as decrease in ERK phosphorylation at 10 mg/kg, po. In kind it is functional, organism-based.
Data set [3] relates to Lewis lung carcinoma cell line. Put plainly: Antitumor activity against mouse Lewis lung carcinoma cell line allografted in male C57BL/6 mouse model assessed as recovery of spleen size at 10 mg/kg, po measured every other day for 3 weeks. In kind it is functional, organism-based. Put shortly: (§2)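 Syngeneic model: 6-week-old male C57BL/6 mice given 3 × 10^5 LLC cells in 50 μL PBS subcutaneously in the flank. At day 7, mice were randomized to vehicle PO daily or 10 mg/kg PO every other day for 3 weeks. Caliper volume was taken every 2 days as ([…])/2, with tumor weight at end. Spleen size and weight were recorded. Ki67 and cleaved caspase-3 were scored by IHC (DAB, hematoxylin).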

The subject of data set [4] is Lewis lung carcinoma cell line. As to the kind of experiment: Antitumor activity against mouse Lewis lung carcinoma cell line allografted in […] male C57BL/6 mouse model assessed as increase in cell apoptosis at 10 mg/kg, po measured every other day for 3 weeks. In kind it is functional, organism-based.
The test system of data set [5] is A549. Put plainly: Downregulation of PD-L1 expression in human A549 cells by flow cytometry analysis. In kind it is functional, cell-based. The gist of the method:
as §1

In data set [6] the test system is A549. As to the kind of experiment: Inhibition of PLD1 F614A mutant (unknown origin) overexpressed in human A549 cells. In kind it is cell-based. Put shortly: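 A549 cells transfected with wild-type PLD1, PLD1 mutants (L425A, F614A, F789A) or PLD2, then compound-treated. PLD activity measured as [3H]phosphatidylbutanol formed in the presence of 1-butanol after [3H]myristic acid labeling, expressed as % of total lipid cpm. At least three independent experiments.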

The subject of data set [7] is A549. Put plainly: Induction of apoptosis in human A549 cells increase in caspase-3 level. In kind it is functional, cell-based. The gist of the method:
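Cells plated at about 40% density and treated at 10 μM for 48 h, with Ac-DEVD-CHO as the caspase-3 inhibitor control. Incubated with 1 μM NucView 488 caspase-3 substrate in PBS for 30 min at room temperature. Stained with 1 μM Hoechst 33342 and fluorescence quantified on a plate reader.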

Data set [8] concerns A549. As to the kind of experiment: Upregulation of CRT expression in human A549 cells by flow cytometry analysis. In kind it is functional, cell-based. The gist of the method: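 A549 cells treated with compound; surface "eat-me" and "don't eat-me" signal proteins measured by flow cytometry; at least three independent experiments, mean ± SEM.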
Data set [9] relates to A549. As to the kind of experiment: Induction of apoptosis in human A549 cells assessed as increase in cleaved PARP activity measured up to 48 hrs in presence of gemcitabine by flow cytometry analysis. In kind it is functional, cell-based. The gist of the method:
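A549 cells given compound, gemcitabine, or both. Apoptosis assessed by PI staining, annexin V flow cytometry, cleaved PARP immunoblot, and caspase-3 activity. For caspase-3: drugs at 10 μM for 48 h, then 1 μM NucView 488 substrate for 30 min, with 1 μM Hoechst 33342, read by plate fluorescence.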

Data set [10] is described as follows: Metabolic stability in human plasma assessed as parent compound remaining at 10 uM measured after 120 mins. As to conditions: read-out: Stability. In kind it is ADME, cell-free. The gist of the method: (§3)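 Citrated human plasma spiked to final 10 μM, incubated at 37 °C for 0, 30 and 120 min; quenched with acetonitrile containing internal standard, vortexed, centrifuged at 4 °C; parent remaining quantified by LC-MS/MS in MRM mode on C18 column, formic acid water/acetonitrile gradient.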

Data set [11] concerns A549. Put plainly: Cytotoxicity against human A549 cells assessed as increase in cell death rate by WST-1 assay. In kind it is functional, cell-based. As to conditions: time 2-48 hrs.
A short description of data set [12]: Metabolic stability in human plasma assessed as parent compound remaining at 10 uM measured after 30 mins. In kind it is ADME, cell-free. As to conditions: read-out: Stability. Put shortly:
as §3

The target of data set [13] is T1, Phospholipase D1 (Mus musculus) (UniProt Q9Z280).
T1 sequence (whole entry): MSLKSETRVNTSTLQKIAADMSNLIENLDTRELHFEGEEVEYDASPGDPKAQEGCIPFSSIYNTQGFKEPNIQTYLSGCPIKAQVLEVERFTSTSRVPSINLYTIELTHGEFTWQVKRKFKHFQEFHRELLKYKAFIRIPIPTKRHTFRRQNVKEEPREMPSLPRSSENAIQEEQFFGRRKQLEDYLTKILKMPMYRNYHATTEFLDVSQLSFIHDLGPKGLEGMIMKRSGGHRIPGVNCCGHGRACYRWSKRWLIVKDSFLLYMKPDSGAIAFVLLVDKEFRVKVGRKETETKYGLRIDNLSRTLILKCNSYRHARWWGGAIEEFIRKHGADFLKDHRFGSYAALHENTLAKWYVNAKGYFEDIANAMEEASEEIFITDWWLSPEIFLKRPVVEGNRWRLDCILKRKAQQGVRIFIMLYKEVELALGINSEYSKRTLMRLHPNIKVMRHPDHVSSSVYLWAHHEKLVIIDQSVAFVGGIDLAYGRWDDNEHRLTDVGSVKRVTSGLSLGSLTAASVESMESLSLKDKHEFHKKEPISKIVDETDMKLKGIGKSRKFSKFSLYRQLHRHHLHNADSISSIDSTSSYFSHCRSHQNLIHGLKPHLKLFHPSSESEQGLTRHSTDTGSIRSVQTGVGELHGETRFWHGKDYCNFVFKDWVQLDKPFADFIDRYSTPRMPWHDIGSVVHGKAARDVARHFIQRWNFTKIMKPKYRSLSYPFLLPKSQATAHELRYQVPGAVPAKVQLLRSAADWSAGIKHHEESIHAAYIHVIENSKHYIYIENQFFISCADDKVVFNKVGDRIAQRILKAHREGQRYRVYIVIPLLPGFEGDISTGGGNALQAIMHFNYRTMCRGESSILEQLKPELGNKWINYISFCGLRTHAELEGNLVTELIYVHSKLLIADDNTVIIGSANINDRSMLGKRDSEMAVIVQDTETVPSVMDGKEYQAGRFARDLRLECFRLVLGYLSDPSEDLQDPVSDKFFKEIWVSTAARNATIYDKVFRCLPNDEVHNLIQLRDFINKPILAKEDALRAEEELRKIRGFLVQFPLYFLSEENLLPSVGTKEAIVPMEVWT
Put plainly: In vivo inhibition of PLD1 in male C57BL/6 mouse allografted with mouse Lewis lung carcinoma cell line assessed as reduction in CD24 expression at 10 mg/kg, po by immunofluorescence analysis. In kind it is functional, organism-based.

Data set [14] deals with Lewis lung carcinoma cell line. Put plainly: Antitumor activity against mouse Lewis lung carcinoma cell line allografted in […] male C57BL/6 mouse model assessed as reduction in cell proliferation at 10 mg/kg, po measured every other day for 3 weeks. In kind it is functional, organism-based.
The subject of data set [15] is A549. Put plainly: Induction of apoptosis in human A549 cells by annexin V and PI staining based flow cytometry analysis. In kind it is functional, cell-based.
Data set [16] concerns Lewis lung carcinoma cell line. Put plainly: Antitumor activity against mouse Lewis lung carcinoma cell line allografted in male C57BL/6 mouse model assessed as recovery of spleen weight at 10 mg/kg, po measured every other day for 3 weeks. In kind it is functional, organism-based. Put shortly:
as §2

Data set [17] deals with A549. As to the kind of experiment: Inhibition of cell invasion in human A549 cells measured after 24 hrs by crystal violet staining based light microscopic analysis. In kind it is functional.
The test system of data set [18] is A549. As to the kind of experiment: Inhibition of cell migration in human A549 cells measured after 24 hrs by crystal violet staining based light microscopic analysis. In kind it is functional.
Data set [19] concerns A549. As to the kind of experiment: Cytotoxicity against human A549 cells assessed as inhibition of cell growth incubated for 48 hrs by WST-1 assay. In kind it is functional, cell-based. As to conditions: A549, 48 h. (Tetrazolium dyes change colour on reduction, which living cells bring about.)

Molecules are shown by their SMILES. The source made the active and inactive calls. The calls are words filed in the database; no cut-off is given here.

In the case of `O=C(CCc1c[nH]c2ccccc12)Nc1cc(C(F)(F)F)cc(C(F)(F)F)c1`, the result in data set [1], in [3], in data set [4], in [5], in data set [7] and in [8] was Active. The result in data set [9], in [14], in data set [15] and in data set [16] was Active. Besides, the inhibition result in data set [2], in data set [13], in data set [17] and in data set [18] was “Active” each time. Further, the inhibition entry in data set [6] is “inactive”. In addition, in data set [10], the remaining at 2 h, 10 µM turned out to be 94.6%. The Activity entry in [11] was “Time-dependent-effect”. The remaining at 0.5 h, 10 µM in data set [12] came to 97.4%. Also, the IC50 (in general, the concentration needed to halve the response being measured) in [19] is 18 µM.
